Results published in ChEMBL document CHEMBL4354843, “Structure-Based Design of a Potent and Selective Covalent Inhibitor for SRC Kinase That Targets a P-Loop Cysteine” (J Med Chem, 2020).

How the values were obtained:
[1] = target: 5'-AMP-activated protein kinase catalytic subunit alpha-1 (Homo sapiens) (UniProt Q13131); assay: Binding affinity to wild-type human partial length AMPK alpha1 (M1 to E306 residues) expressed in bacterial expression system assessed as residual binding level at 1 uM by Kinomescan method relative to control
5'-AMP-activated protein kinase catalytic subunit alpha-1 (Homo sapiens), sequence (Q13131 whole entry, looked up, the tested form may be a part): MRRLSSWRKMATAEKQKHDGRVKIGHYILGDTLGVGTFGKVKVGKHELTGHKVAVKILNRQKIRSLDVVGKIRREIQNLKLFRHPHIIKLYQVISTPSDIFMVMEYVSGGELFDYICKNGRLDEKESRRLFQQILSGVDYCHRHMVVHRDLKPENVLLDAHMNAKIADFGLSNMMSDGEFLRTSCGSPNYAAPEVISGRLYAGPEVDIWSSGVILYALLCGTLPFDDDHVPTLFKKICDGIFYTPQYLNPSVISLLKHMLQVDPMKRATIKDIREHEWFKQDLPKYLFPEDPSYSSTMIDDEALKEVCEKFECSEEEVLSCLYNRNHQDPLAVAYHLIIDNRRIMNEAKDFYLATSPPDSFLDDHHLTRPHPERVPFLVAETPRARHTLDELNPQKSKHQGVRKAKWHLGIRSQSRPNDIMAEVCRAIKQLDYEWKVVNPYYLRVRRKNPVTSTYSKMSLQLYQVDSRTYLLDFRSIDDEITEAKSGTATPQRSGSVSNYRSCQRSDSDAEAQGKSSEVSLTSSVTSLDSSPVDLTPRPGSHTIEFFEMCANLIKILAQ

[2] = target: NUAK family SNF1-like kinase 1 (Homo sapiens) (UniProt O60285); assay: Binding affinity to wild-type human partial length ARK5 (E25 to I332 residues) expressed in bacterial expression system assessed as residual binding level at 1 uM by Kinomescan method relative to control
[3] = target: Aurora kinase A (Homo sapiens) (UniProt O14965); assay: Binding affinity to wild-type human partial length AURKA (E122 to K401 residues) expressed in mammalian expression system assessed as residual binding level at 1 uM by Kinomescan method relative to control
[4] = target: Cyclin-dependent kinase-like 2 (Homo sapiens) (UniProt Q92772); assay: Binding affinity to wild-type human partial length CDKL2 (M1 to D327 residues) expressed in bacterial expression system assessed as residual binding level at 1 uM by Kinomescan method relative to control
[5] = target: Casein kinase I isoform gamma-1 (Homo sapiens) (UniProt Q9HCP0); assay: Binding affinity to wild-type human partial length CSNK1G1 (T15 to S353 residues) expressed in bacterial expression system assessed as residual binding level at 1 uM by Kinomescan method relative to control
[6] = target: Casein kinase II subunit alpha (Homo sapiens) (UniProt P68400); assay: Binding affinity to wild-type human full length CSNK2A1 (M1 to Q391 residues) expressed in mammalian expression system assessed as residual binding level at 1 uM by Kinomescan method relative to control
In short: (§1)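 KinomeScan, an active site-directed competition binding panel of 468 kinases. The test compound was at 1 μM. The readout is remaining kinase binding as a percentage of the DMSO control. Scores above 35% were treated as weak binding and not listed.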

[7] = target: Serine/threonine-protein kinase DCLK3 (Homo sapiens) (UniProt Q9C098); assay: Binding affinity to wild-type human partial length DCAMKL3 (E140 to V628 residues) expressed in bacterial expression system assessed as residual binding level at 1 uM by Kinomescan method relative to control
Serine/threonine-protein kinase DCLK3 (Homo sapiens), sequence (Q9C098 whole entry, the tested form may be a part): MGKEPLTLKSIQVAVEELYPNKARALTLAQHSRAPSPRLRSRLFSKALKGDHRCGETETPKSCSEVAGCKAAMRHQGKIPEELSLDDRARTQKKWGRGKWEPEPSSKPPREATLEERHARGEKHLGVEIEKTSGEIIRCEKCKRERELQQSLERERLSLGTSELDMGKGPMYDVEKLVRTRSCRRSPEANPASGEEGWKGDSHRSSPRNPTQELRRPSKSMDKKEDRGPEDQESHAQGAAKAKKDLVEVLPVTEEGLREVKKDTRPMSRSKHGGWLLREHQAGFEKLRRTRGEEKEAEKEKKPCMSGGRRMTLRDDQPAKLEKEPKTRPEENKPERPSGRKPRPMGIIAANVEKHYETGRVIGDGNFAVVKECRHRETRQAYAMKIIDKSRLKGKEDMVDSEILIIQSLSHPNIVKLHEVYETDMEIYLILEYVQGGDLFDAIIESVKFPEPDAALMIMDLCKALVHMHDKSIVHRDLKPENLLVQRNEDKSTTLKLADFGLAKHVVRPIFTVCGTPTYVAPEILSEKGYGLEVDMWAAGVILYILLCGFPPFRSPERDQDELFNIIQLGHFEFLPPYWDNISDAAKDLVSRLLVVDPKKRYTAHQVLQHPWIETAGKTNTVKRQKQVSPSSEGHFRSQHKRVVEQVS

[8] = target: Myotonin-protein kinase (Homo sapiens) (UniProt Q09013); assay: Binding affinity to wild-type human partial length DMPK (V47 to V415 residues) expressed in bacterial expression system assessed as residual binding level at 1 uM by Kinomescan method relative to control
[9] = target: Receptor-type tyrosine-protein kinase FLT3 (Homo sapiens) (UniProt P36888); assay: Binding affinity to wild-type human partial length FLT3 (V592 to Y969 residues) expressed in bacterial expression system assessed as residual binding level at 1 uM by Kinomescan method relative to control
[10] = test system: Receptor-type tyrosine-protein kinase FLT3 (Homo sapiens), P36888 [K663Q]; assay: Binding affinity to human partial length FLT3 K663Q mutant (V592 to Y969 residues) expressed in bacterial expression system assessed as residual binding level at 1 uM by Kinomescan method relative to control
In short: (§2)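 KinomeScan active site-directed competition binding panel (468 kinases), compound tested at 1 μM. Result expressed as remaining kinase signal versus DMSO control (percent of control).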

[11] = target: Homeodomain-interacting protein kinase 2 (Homo sapiens) (UniProt Q9H2X6); assay: Binding affinity to wild-type human partial length HIPK2 (M153 to S564 residues) expressed in mammalian expression system assessed as residual binding level at 1 uM by Kinomescan method relative to control
Homeodomain-interacting protein kinase 2 (Homo sapiens), sequence (Q9H2X6 whole entry, looked up, the tested form may be a part): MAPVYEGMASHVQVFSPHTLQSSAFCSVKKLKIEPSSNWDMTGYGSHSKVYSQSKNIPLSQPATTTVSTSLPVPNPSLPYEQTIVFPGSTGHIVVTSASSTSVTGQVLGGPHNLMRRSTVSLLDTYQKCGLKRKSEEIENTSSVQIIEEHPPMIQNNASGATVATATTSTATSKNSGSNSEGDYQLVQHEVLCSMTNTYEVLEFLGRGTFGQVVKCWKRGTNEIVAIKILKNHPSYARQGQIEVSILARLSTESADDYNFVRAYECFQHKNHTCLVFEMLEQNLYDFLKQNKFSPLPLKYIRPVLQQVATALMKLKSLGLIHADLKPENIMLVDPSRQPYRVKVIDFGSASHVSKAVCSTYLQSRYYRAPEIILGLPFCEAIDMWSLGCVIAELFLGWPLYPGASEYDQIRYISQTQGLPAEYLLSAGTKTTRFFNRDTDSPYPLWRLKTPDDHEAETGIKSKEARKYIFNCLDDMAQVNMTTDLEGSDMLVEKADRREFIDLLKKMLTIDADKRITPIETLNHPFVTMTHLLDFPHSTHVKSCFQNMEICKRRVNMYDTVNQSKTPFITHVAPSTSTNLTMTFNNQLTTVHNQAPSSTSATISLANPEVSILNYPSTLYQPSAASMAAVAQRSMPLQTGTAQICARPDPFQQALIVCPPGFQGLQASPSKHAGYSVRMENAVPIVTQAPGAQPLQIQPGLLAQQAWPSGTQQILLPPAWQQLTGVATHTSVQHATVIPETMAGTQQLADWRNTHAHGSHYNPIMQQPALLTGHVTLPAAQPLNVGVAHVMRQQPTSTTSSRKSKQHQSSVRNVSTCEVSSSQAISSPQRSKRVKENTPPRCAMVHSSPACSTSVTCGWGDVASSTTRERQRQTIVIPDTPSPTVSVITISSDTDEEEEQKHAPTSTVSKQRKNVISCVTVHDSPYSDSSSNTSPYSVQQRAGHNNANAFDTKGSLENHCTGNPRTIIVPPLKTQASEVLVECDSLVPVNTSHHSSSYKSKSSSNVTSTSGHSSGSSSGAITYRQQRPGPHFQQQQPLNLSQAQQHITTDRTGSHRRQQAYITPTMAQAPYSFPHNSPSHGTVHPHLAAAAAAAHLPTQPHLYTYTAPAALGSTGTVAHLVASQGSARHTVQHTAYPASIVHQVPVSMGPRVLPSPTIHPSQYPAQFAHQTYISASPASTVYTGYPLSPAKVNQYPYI

[12] = target: Tyrosine-protein kinase ITK/TSK (Homo sapiens) (UniProt Q08881); assay: Binding affinity to wild-type human partial length ITK (R335 to L620 residues) expressed in bacterial expression system assessed as residual binding level at 1 uM by Kinomescan method relative to control
[13] = target: Serine/threonine-protein kinase LATS1 (Homo sapiens) (UniProt O95835); assay: Binding affinity to wild-type human partial length LATS1 (Q678 to V1130 residues) expressed in bacterial expression system assessed as residual binding level at 1 uM by Kinomescan method relative to control
[14] = target: Dual specificity mitogen-activated protein kinase kinase 7 (Homo sapiens) (UniProt O14733); assay: Binding affinity to wild-type human full length MKK7 (M1 to R419 residues) expressed in mammalian expression system assessed as residual binding level at 1 uM by Kinomescan method relative to control; in short: as §1
[15] = target: MAP kinase-interacting serine/threonine-protein kinase 2 (Homo sapiens) (UniProt Q9HBH9); assay: Binding affinity to wild-type human partial length MKNK2 (G63 to S388 residues) expressed in mammalian expression system assessed as residual binding level at 1 uM by Kinomescan method relative to control
MAP kinase-interacting serine/threonine-protein kinase 2 (Homo sapiens), sequence (Q9HBH9 whole entry, looked up, the tested form may be a part): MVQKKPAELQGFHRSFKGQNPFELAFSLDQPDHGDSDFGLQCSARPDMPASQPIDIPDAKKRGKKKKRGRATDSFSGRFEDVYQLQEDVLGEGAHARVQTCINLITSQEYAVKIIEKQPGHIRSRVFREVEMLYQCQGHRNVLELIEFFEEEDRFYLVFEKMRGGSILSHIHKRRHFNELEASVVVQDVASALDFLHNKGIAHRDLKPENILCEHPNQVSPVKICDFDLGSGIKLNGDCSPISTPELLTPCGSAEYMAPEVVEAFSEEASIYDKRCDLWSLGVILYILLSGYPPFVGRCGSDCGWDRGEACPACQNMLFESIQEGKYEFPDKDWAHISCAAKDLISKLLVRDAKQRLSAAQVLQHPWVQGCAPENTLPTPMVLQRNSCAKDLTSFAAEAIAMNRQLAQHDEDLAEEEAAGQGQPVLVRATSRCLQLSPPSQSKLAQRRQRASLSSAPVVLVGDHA
In short: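 Active-site-directed competition binding panel of 468 kinases (KinomeScan), compound at 1 μM. The read-out is kinase remaining bound, given as a percentage of the DMSO control. […]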

[16] = target: Serine/threonine-protein kinase Nek7 (Homo sapiens) (UniProt Q8TDX7); assay: Binding affinity to wild-type human full length NEK7 (M1 to S302 residues) expressed in bacterial expression system assessed as residual binding level at 1 uM by Kinomescan method relative to control
Serine/threonine-protein kinase Nek7 (Homo sapiens), sequence (Q8TDX7 whole entry, looked up, the tested form may be a part): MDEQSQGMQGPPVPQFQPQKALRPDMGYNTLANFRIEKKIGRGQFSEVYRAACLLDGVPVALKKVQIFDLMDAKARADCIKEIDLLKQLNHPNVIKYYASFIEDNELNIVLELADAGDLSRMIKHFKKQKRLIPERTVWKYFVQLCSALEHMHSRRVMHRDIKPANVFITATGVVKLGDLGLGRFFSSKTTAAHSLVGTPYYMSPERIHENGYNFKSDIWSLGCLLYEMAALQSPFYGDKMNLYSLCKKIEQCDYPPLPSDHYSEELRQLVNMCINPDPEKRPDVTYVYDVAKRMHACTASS
In short: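 Active-site-directed competition binding panel (KinomeScan) covering 468 kinases. Test agent was screened at 1 μM. The read-out is the remaining kinase signal expressed relative to a DMSO control. Scores above 35%, taken as weak binding, were not reported.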

[17] = test system: Phosphatidylinositol 4,5-bisphosphate 3-kinase catalytic subunit alpha isoform (Homo sapiens), P42336 [E545K]; assay: Binding affinity to human partial length PIK3CA E545K mutant (R108 to N1068 residues) expressed in mammalian expression system assessed as residual binding level at 1 uM by Kinomescan method relative to control; in short: as §2
[18] = target: SRSF protein kinase 1 (Homo sapiens) (UniProt Q96SB4); assay: Binding affinity to wild-type human full length SRPK1 (M1 to S655 residues) expressed in bacterial expression system assessed as residual binding level at 1 uM by Kinomescan method relative to control
SRSF protein kinase 1 (Homo sapiens), sequence (Q96SB4 whole entry, the tested form may be a part): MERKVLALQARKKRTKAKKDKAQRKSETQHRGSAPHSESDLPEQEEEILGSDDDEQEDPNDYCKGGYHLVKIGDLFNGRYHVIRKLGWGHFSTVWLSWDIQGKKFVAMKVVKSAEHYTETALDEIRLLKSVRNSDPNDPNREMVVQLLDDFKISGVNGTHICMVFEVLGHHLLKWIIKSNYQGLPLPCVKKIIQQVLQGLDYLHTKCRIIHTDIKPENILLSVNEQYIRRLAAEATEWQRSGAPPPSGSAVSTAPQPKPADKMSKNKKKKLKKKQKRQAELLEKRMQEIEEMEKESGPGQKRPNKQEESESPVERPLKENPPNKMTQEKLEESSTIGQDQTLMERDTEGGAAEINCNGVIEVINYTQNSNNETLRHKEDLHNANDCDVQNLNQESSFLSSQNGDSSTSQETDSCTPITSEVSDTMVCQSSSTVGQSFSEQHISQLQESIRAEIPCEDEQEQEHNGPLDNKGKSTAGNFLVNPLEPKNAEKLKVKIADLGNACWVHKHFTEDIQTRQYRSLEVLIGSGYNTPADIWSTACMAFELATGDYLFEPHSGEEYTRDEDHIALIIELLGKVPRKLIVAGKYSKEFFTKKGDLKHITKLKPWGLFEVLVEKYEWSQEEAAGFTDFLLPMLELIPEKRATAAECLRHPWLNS
In short: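 Active site-directed binding assay (KinomeScan) run across a 468-kinase panel, with the test compound at 1 μM. The read-out is the remaining kinase signal in the presence of compound, expressed as a percentage of the DMSO control. Scores above 35% were taken as weak binding and were not reported.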

[19] = target: Serine/threonine-protein kinase 25 (Homo sapiens) (UniProt O00506); assay: Binding affinity to wild-type human partial length YSK1 (V14 to H295 residues) expressed in bacterial expression system assessed as residual binding level at 1 uM by Kinomescan method relative to control
Serine/threonine-protein kinase 25 (Homo sapiens), sequence (O00506 whole entry, looked up, the tested form may be a part): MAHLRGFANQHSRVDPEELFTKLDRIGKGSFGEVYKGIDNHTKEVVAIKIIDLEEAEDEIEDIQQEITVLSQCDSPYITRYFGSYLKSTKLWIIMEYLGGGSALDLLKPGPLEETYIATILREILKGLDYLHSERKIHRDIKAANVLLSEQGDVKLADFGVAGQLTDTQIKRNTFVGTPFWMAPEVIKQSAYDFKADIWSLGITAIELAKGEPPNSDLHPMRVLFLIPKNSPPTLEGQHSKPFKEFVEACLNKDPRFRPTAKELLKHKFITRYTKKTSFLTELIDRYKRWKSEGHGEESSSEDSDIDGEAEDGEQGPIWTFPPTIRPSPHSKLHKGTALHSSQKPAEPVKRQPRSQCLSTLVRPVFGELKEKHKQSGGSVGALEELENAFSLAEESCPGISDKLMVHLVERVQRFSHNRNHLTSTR

[20] = target: Mitogen-activated protein kinase kinase kinase 20 (Homo sapiens) (UniProt Q9NYL2); assay: Binding affinity to wild-type human partial length ZAK (M1 to L331 residues) expressed in bacterial expression system assessed as residual binding level at 1 uM by Kinomescan method relative to control
Mitogen-activated protein kinase kinase kinase 20 (Homo sapiens), sequence (Q9NYL2 2-800 limits assumed): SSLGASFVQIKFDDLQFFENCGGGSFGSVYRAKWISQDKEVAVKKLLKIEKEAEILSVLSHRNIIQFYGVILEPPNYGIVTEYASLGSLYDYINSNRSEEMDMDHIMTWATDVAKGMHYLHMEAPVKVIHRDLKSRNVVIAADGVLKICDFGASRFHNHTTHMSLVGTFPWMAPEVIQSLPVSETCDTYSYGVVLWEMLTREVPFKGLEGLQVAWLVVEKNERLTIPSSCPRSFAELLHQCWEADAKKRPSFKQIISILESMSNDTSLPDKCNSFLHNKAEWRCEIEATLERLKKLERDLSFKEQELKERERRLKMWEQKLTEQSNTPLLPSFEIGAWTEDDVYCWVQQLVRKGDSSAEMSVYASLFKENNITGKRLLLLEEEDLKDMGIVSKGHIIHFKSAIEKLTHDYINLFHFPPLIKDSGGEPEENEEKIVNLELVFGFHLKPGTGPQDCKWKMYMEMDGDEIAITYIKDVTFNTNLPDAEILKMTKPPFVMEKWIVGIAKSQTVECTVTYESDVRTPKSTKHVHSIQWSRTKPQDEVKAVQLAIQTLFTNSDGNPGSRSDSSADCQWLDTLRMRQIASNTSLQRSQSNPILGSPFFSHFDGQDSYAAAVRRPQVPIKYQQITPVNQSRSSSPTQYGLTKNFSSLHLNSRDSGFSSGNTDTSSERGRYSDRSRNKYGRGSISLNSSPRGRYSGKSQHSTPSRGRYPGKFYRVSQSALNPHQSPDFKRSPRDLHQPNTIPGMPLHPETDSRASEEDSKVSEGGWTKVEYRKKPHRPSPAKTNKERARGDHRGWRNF
In short: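 Active site-directed competition binding panel (KinomeScan, 468 kinases). Test compound at 1 μM. Read-out is kinase binding remaining versus DMSO control, expressed as percent of control. Scores above 35% are treated as weak binding.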

Q: `C=CC(=O)Nc1ccccc1Nc1nc(Nc2ccc(N3CCN(C)CC3)cc2)ncc1C(=O)Nc1c(C)cccc1Cl` was tested. Which Activity [1] did it give?
A: The Activity was 100%.

Q: And the Activity [2]?
A: The Activity was 100%.

Q: What about the Activity [3] of the same compound?
A: The Activity was 100%.

Q: What about the Activity [4] of the same compound?
A: The Activity was 100%.

Q: And the Activity [5]?
A: The Activity was 100%.

Q: What about the Activity [6] of the same compound?
A: Its Activity is 68%.

Q: And the Activity [7]?
A: Its Activity is 100%.

Q: And the Activity [8]?
A: Its Activity is 100%.

Q: What about the Activity [9] of the same compound?
A: The Activity was 99%.

Q: And the Activity [10]?
A: The Activity was 100%.

Q: What about the Activity [11] of the same compound?
A: The Activity was 100%.

Q: What about the Activity [12] of the same compound?
A: The Activity was 100%.

Q: What about the Activity [13] of the same compound?
A: Its Activity is 100%.

Q: And the Activity [14]?
A: The Activity was 96%.

Q: What about the Activity [15] of the same compound?
A: Its Activity is 97%.

Q: And the Activity [16]?
A: The Activity was 100%.

Q: And the Activity [17]?
A: Its Activity is 79%.

Q: And the Activity [18]?
A: The Activity was 100%.

Q: And the Activity [19]?
A: The Activity was 100%.

Q: What about the Activity [20] of the same compound?
A: Its Activity is 98%.
